Measurements as given in ChEMBL document CHEMBL5096201, “Rufomycins or Ilamycins: Naming Clarifications and Definitive Structural Assignments” (J Nat Prod, 2021).
≈ marks a conversion by molar mass, not a printed value.

Experiments:
[1] = system: Mycobacterium tuberculosis; test: Antimycobacterial activity against Mycobacterium tuberculosis incubated for 7 days by microplate alamar blue assay; type: functional; conditions: 168 h, time 7 day
Outline: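 Microplate Alamar Blue readout by fluorescence. MIC is the lowest concentration giving a 90% fluorescence reduction relative to untreated bacterial controls.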

[2] = Binding affinity to N-terminal domain of Mycobacterium tuberculosis ClpC1 expressed in Escherichia coli BL21 (DE3) assessed as dissociation constant by surface plasma resonance assay
Outline: (§1)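 SPR with ClpC1 N-terminal domain or full-length protein. Association and dissociation rate constants (ka, kd) come from global fitting of double-referenced sensorgrams to a 1:1 Langmuir model. KD is calculated as kd/ka.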

[3] = Binding affinity to in full length Mycobacterium tuberculosis ClpC1 expressed in Escherichia coli BL21 (DE3) assessed as dissociation constant by surface plasma resonance assay; outline: as §1

Compound	MIC90 [1]	Kd [2]	Kd [3]
C/C=C/C[C@@H]1NC(=O)[C@H](CC(C)C)N2C(=O)[C@H](C[C@H](C)[C@H]2O)N(C)C(=O)[C@H](C)NC(=O)[C@H](Cc2ccc(O)c([N+](=O)[O-])c2)NC(=O)[C@H](CC(C)C)N(C)C(=O)[C@H](Cc2cn(C(C)(C)[C@H]3CO3)c3ccccc23)NC1=O	0.021 µM (≈ 0.0219 µg/mL)	32 nM	31 nM
C/C=C/C[C@@H]1NC(=O)[C@H](CC(C)C)N2C(=O)[C@H](C[C@H](C)[C@@H]2O)N(C)C(=O)[C@H](C)NC(=O)[C@H](Cc2ccc(O)c([N+](=O)[O-])c2)NC(=O)[C@H](CC(C)C)N(C)C(=O)[C@H](Cc2cn(C(C)(C)[C@H]3CO3)c3ccccc23)NC1=O	0.012 µM (≈ 0.0125 µg/mL)	29 nM	27 nM
C/C=C/C[C@@H]1NC(=O)[C@H](CC(C)C)N2C(=O)[C@H](C[C@@H](C)[C@@H]2O)N(C)C(=O)[C@H](C)NC(=O)[C@H](Cc2ccc(O)c([N+](=O)[O-])c2)NC(=O)[C@H](CC(C)C)N(C)C(=O)[C@H](Cc2cn(C(C)(C)[C@H]3CO3)c3ccccc23)NC1=O	0.047 µM (≈ 0.049 µg/mL)	186 nM	209 nM
C/C=C/C[C@@H]1NC(=O)[C@H](CC(C)C)N2C(=O)[C@H](C[C@@H](C)[C@H]2O)N(C)C(=O)[C@H](C)NC(=O)[C@H](Cc2ccc(O)c([N+](=O)[O-])c2)NC(=O)[C@H](CC(C)C)N(C)C(=O)[C@H](Cc2cn(C(C)(C)[C@H]3CO3)c3ccccc23)NC1=O	0.046 µM (≈ 0.0479 µg/mL)	183 nM	178 nM
NNC(=O)c1ccncc1 [ISONIAZID]	0.463 µM (≈ 0.0635 µg/mL)	–	–
CO[C@H]1/C=C/O[C@@]2(C)Oc3c(C)c(O)c4c(O)c(c(/C=N/N5CCN(C)CC5)c(O)c4c3C2=O)NC(=O)/C(C)=C\C=C\[C@H](C)[C@H](O)[C@@H](C)[C@@H](O)[C@@H](C)[C@H](OC(C)=O)[C@@H]1C [RIFAMPIN]	0.028 µM (≈ 0.023 µg/mL)	–	–
